From ChEMBL document CHEMBL4270574, “Methotrexate prodrugs sensitive to reactive oxygen species for the improved treatment of rheumatoid arthritis” (Eur J Med Chem, 2018) come the findings set out here.

Data set [1] is described as follows: Chemical stability in pH 7.4 PBS buffer by RP-UPLC-MS analysis. It is filed as physicochemical. In a few lines:
(§1)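 Prodrug at 100 µM in 20% DMSO/PBS (pH 7.4) with diclofenac internal standard was incubated at 37 °C with shaking, with H2O2 at 0.25–10 mM or PBS only (stability control). Samples were taken from 5 min to 24 h. Percent remaining compound and MTX formation were read by RP-UPLC at 306 nm. Runs were in triplicate and t1/2 is given ± SD.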

Data set [2] deals with Mus musculus. Put plainly: Toxicity in DBA/1J mouse model of collagen-induced arthritis inflammation assessed as reduction in body weight at 7 mg/kg, ip administered daily for 14 days starting from day 27 post disease onset. Conditions: in vivo, 336 h. It is filed as organism-based.
A short description of data set [3]: Chemical stability in 20% DMSO/PBS at 100 uM at 37 degC after 60 mins in presence of 10 mM H2O2 by RP-UPLC-MS analysis. To be noted: buffer, 1 h. It is filed as physicochemical. The essentials: as §1
Data set [4] in a line: Chemical stability in 20% DMSO/PBS at 100 uM at 37 degC after 60 mins in absence of H2O2 by RP-UPLC-MS analysis. Conditions: buffer, 1 h. It is filed as physicochemical. In a few lines:
as §1

Data set [5] has as its system Mus musculus. The data set is described as follows: Anti-arthritic activity in DBA/1J mouse model of collagen-induced arthritis inflammation assessed as reduction in fore limb swelling at 7 mg/kg, ip administered daily for 14 days starting from day 27 post disease onset and measured 3 times per week from day 18 to 40 […]. It is filed as functional, organism-based. In a few lines:
(§2)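 Male DBA/1J mice (8–9 weeks) were immunized intradermally near the tail base with 100 µg chicken type II collagen in CFA on day -1, with a 50 µg boost on day 21. From day 27 they received daily i.p. dosing in 2% DMSO/PBS for 14 days (n = 8/group). Blinded scoring ran three times weekly, day 18–40, at 0–15 per limb (maximum 60). Mice scoring above 45 were removed. Results are mean ± SEM, tested by one-tailed Mann–Whitney.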

The test system of data set [6] is Mus musculus. The data set is described as follows: Toxicity in DBA/1J mouse model of collagen-induced arthritis inflammation assessed as reduction in body weight at 8.3 mg/kg, ip administered daily for 14 days starting from day 27 post disease onset. It is filed as organism-based. To be noted: in vivo, 336 h.
The nature of data set [7]: Apparent intrinsic clearance in human liver microsomes at 37 degC at pH 7.4 by RP-UPLC-MS analysis. It is filed as ADME, microsome. To be noted: read-out: CLH(app). The essentials:
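Pooled human liver microsomes in PBS were preincubated for 10 min at 37 °C. Compound was added from a 10 mM DMSO stock, then NADPH from a 30 mM stock, with a no-NADPH control. Aliquots taken at 0–40 min were quenched in ice-cold MeCN, centrifuged and analyzed by UPLC-MS. CL'int was derived from the in vitro t1/2 scaled by 45 mg microsomes/g liver and 20 g liver/kg body weight.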
A general note: Liver microsomes are a subcellular fraction often used to study metabolism.

Data set [8] can be described thus: Chemical stability in pH 7.4 PBS buffer after 24 hrs by RP-UPLC-MS analysis. It is filed as physicochemical. Conditions: pH 7.4, 24 h. In a few lines: as §1
Data set [9] can be described thus: Half life in 20% DMSO/PBS at 100 uM at 37 degC at pH 7.4 by RP-UPLC-MS analysis. It is filed as physicochemical. In a few lines: as §1
The nature of data set [10]: Prodrug activation in 20% DMSO/PBS assessed as 0.5 mM H2O2-mediated methotrexate formation by measuring prodrug half life at 100 uM at 37 degC, pH 7.4 by RP-UPLC-MS analysis. It is filed as physicochemical. To be noted: buffer, pH 7.4, 100 µM. In a few lines: as §1
Data set [11] relates to Mus musculus. Put plainly: Anti-arthritic activity in DBA/1J mouse model of collagen-induced arthritis inflammation assessed as reduction in fore limb swelling at 8.3 mg/kg, ip administered daily for 14 days starting from day 27 post disease onset and measured 3 times per week from day 18 to 40 […]. It is filed as functional, organism-based. In a few lines:
as §2

Data set [12] is described as follows: Half life in human plasma at 37 degC at pH 7.4 by RP-UPLC-MS analysis. It is filed as ADME, cell-free. The essentials: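 Reconstituted freeze-dried human plasma was diluted 1:1 with PBS (pH 7.4) and preincubated for 10 min at 37 °C. Compound was added from a 1 mg/mL DMSO stock and incubated at 37 °C. Samples at 0, 0.5, 1, 2, 4 and 8 h were quenched in ice-cold MeCN, centrifuged, and the supernatant analyzed by RP-UPLC-MS. t1/2 is from triplicates ± SD.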

Data set [13] is described as follows: Thermodynamic solubility in pH 7.4 PBS buffer at 2 mg sonicated for 10 mins followed by incubation at 20 degC for 15 hrs by RP-UPLC-MS analysis. To be noted: read-out: Therm_solubility. It is filed as physicochemical. The essentials:
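Solid (2 mg) in 1 mL PBS (pH 7.4) was sonicated, shaken for 15 h at 20 °C and centrifuged. The supernatant was diluted 1:5 in DMF and quantified by RP-UPLC-MS against a 25–125 µg/mL calibration curve. Results are at least three measurements ± SD.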

Data set [14] is described as follows: Prodrug activation in 20% DMSO/PBS assessed as 5 mM H2O2-mediated methotrexate formation by measuring prodrug half life at 100 uM at 37 degC, pH 7.4 by RP-UPLC-MS analysis. It is filed as physicochemical. Conditions: buffer, pH 7.4, 100 µM. The essentials:
as §1

In brackets after ≈: the same amount, converted by molar mass. Activity calls are given as the source filed them. The rule behind the calls is not given here.

`CN(Cc1cnc2nc(N)nc(N)c2n1)c1ccc(C(=O)N[C@@H](CCC(=O)O)C(=O)N2CCSC2=O)cc1`: in data set [1], the Stability entry is listed as “Unstable”.
Take `CN(Cc1cnc2nc(N)nc(N)c2n1)c1ccc(C(=O)N[C@@H](CCC(=O)O)C(=O)O)cc1` [METHOTREXATE]: the Activity result in the data set on Mus musculus [2] is “Toxic”. The Stability result in data set [3] and in data set [4] was “Stable” each time. In addition, in the data set on Mus musculus [5], the result was Active.
By half-life is commonly meant how long it takes for the measured level to halve. Consider `CN(Cc1cnc2nc(N)nc(N)c2n1)c1ccc(C(=O)N[C@@H](CCC(=O)N2CCSC2=O)C(=O)O)cc1`, for which the Activity entry with Mus musculus [6] was “Non-Toxic”. In [7], the CLint scaled was 1.4 mL/min/kg. Also, the Stability entry in data set [8] is “Stable”. The half-life at 100 µM in [9] was 116 h. Further, the t1/2 stood at 16.5 h in [10] and 1.7 h in data set [14]. In addition, in the data set with Mus musculus [11], the outcome was Active. In [12], this compound showed a half-life of 7 h. The solubility thermodynamic at 15 h in data set [13] stood at 400 µg/mL (≈ 741 µM).
